This is an account of results in PubChem BioAssay AID493228 (Broad Institute, 2011).

“And” between values parts separate entries of the source, which are not always exact repeats. Identical values can stand only once. Results filed as inconclusive are left out. The source made the active and inactive calls.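 How the source made its calls: active means fitted dose curve passes 500% activation at or below the top valid tested dose; inconclusive means no clear call, values can overlap the other calls; inactive means the rest, opposite-direction activity included.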

Test system in the first assay: not listed separately
The experiment in a line: HIF reporter activators, metal chelation test – cell-based, iron medium, luminescence, U2OS, dry powder, mechanism study for HIF activator project, dose response (AID 493228). The following applies: U2OS HRE-luciferase reporter, iron medium, luminescence; at 38 µM (top of the series). The method, boiled down: (§1)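 system = U2OS 3×HRE-luciferase reporter cells | input = 6,000 cells/well | compound = 8 concentrations, 3-fold spacing | technique = luciferase luminescence with Steady-Glo reagent | buffer or medium = medium supplemented with ferric nitrate, 50 µM final | timing = 24 h cell plating, 24 h compound exposure, 37 °C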
Take `Oc1ccc(CNC2Cc3ccccc3C2)c2cccnc12`: the activation is -87.7% (inactive). Regarding `c1ccc(-c2nnc(-c3ccccn3)nc2NCCc2ccccn2)cc1`, the activation was 460% (inactive).

Consider `c1ccc(-c2cnc(Nc3nc(-c4ccccn4)nnc3-c3ccccc3)s2)cc1`, for which the activation was -26.9% (inactive). Same read-out and setting: the same measure for `Oc1ccc(CNC2CCc3ccccc32)c2cccnc12` (stereo not given): -90.3% (inactive); for `Oc1ccc(CN2CCC(Cc3ccccc3)CC2)c2cccnc12`: 27% (inactive). Turning to `CC(C)(C)OC(=O)N1CCN(Cc2ccc(O)c3ncccc23)CC1`, the activation was 10.8% (inactive). `O=C(c1cc(-c2ccccc2)on1)N1CCN(c2ccncc2)CC1`: the activation is -9.52% (inactive). The same measure, in the same setting: the same measure for `Cc1ccccc1CNC(=O)c1cc(-c2ccccc2)on1`: 40.9% (inactive). On the same count and under the same terms, then `O=C(Nc1ncc2ccccc2n1)c1cc(-c2ccccc2)on1`, with 196% (inactive); and `CN(C)CCNC(=O)c1cc(-c2ccccc2)on1`, with 36.8% (inactive).

As for `c1ccc(-c2csc(Nc3nc(-c4ccccn4)nnc3-c3ccccc3)n2)cc1`, the activation was 73.9% (inactive). Still for that read-out and setting: the same measure for `Cn1c(-c2ccccc2)cnc1Nc1nc(-c2ccccn2)nnc1-c1ccccc1`: -7.02% (inactive); for `c1ccc(-c2nnc(-c3ccccn3)nc2Nc2nc3ccccc3s2)cc1`: -17.3% (inactive). Still for that read-out and setting: then `O=C(Nc1nc(-c2ccccc2)cs1)c1cc(-c2ccccc2)on1`, with -5.37% (inactive); and `CC(C)(C)c1ccc(CNc2nc(-c3ccccn3)nnc2-c2ccccc2)cc1`, with 246% (inactive); and `COc1ccccc1N1CCN(Cc2ccc(O)c3ncccc23)CC1`, with -77.4% (inactive). Same read-out and setting: then `O=C(Nc1ccc2ccccc2n1)c1cc(-c2ccccc2)on1`, with 10.3% (inactive); and `c1ccc(-c2nnc(-c3ccccn3)nc2NCC2CCOCC2)cc1`, with 226% (inactive). As for `c1ccc(-c2nnc(-c3ccccn3)nc2NCCCN2CCOCC2)cc1`, the activation was 168% (inactive). On the same count and under the same terms, then `O=C(Nc1nnc(-c2ccccc2)s1)c1cc(-c2ccccc2)on1`, with -5.78% (inactive). `Oc1ccc(CN2CCC3CCCCC3C2)c2cccnc12` (stereo not given): the activation was -92.3% (inactive). On to `N#CC1(c2ccccc2)CCN(Cc2ccc(O)c3ncccc23)CC1`, for which the activation is 10.5% (inactive). Same read-out and setting: the same measure for `OCCCNc1nc(-c2ccccn2)nnc1-c1ccccc1`: 310% (inactive); for `O=C(NCc1ccccc1)c1cc(-c2ccccc2)on1`: 65.7% (inactive); for `c1ccc(-c2nnc(-c3ccccn3)nc2Nc2cnc3ccccc3n2)cc1`: 299% (inactive). Still for that read-out and setting: the same measure for `Cn1c(-c2ccccc2)cnc1NC(=O)c1cc(-c2ccccc2)on1`: 23.2% (inactive). As for `CN1CCN(c2nc(-c3ccccn3)nnc2-c2ccccc2)CC1`, the activation is 315% (inactive). The same measure, in the same setting: then `O=C(c1cc(-c2ccccc2)on1)N1CCC(N2CCCC2)CC1`, with 0.413% (inactive); and `CC1CN(Cc2ccc(O)c3ncccc23)CC(C)O1` (stereo not given), with -85.2% (inactive). The same measure, in the same setting: then `O=C(NC1CCc2ccccc2C1)c1cc(-c2ccccc2)on1` (stereo not given), with 2.06% (inactive); and `O=C(NC1Cc2ccccc2C1)c1cc(-c2ccccc2)on1`, with 175% (inactive). For `O=C(Nc1cnc2ccccc2c1)c1cc(-c2ccccc2)on1`, the activation is 26% (inactive).

As to `Cc1cccc(NC(=O)c2cc(-c3ccccc3)on2)n1`, the activation is 47.5% (inactive). The same measure, in the same setting: then `O=C(c1cc(-c2ccccc2)on1)N1CCC(N2CCOCC2)CC1`, with 9.93% (inactive).

As to `O=C(Nc1nc2ccccc2s1)c1cc(-c2ccccc2)on1`, the activation is 22.7% (inactive). On the same count and under the same terms, the same measure for `c1ccc(-c2nnc(Nc3nc(-c4ccccn4)nnc3-c3ccccc3)s2)cc1`: 67% (inactive); for `c1ccc(-c2nnc(-c3ccccn3)nc2NCC2CC2)cc1`: 392% (inactive); for `C=CCNc1nc(-c2ccccn2)nnc1-c1ccccc1`: 288% (inactive). Regarding `c1ccc(-c2nnc(-c3ccccn3)nc2NCc2cccnc2)cc1`, the activation was 402% (inactive). On the same count and under the same terms, the same measure for `Oc1ccc(CN2CCc3ccccc3C2)c2cccnc12`: -88.2% (inactive) and -90.7% (inactive).

As to `Cc1ccc(Nc2nc(-c3ccccn3)nnc2-c2ccccc2)cn1`, the activation was 473% (inactive). On to `C[C@@H](Nc1nc(-c2ccccn2)nnc1-c1ccccc1)C1CCCCC1`, for which the activation was 419% (inactive).

Take `c1ccc(-c2cccc(CNc3nc(-c4ccccn4)nnc3-c3ccccc3)c2)cc1`: the activation was 113% (inactive). As for `c1ccc(-c2nnc(-c3ccccn3)nc2N2CCC(C3CCCCC3)C2)cc1` (stereo not given), the activation was 17.7% (inactive). Same read-out and setting: the same measure for `O=C(NCCN1CCCCC1)c1cc(-c2ccccc2)on1`: 64.1% (inactive); for `Cc1cccc(Nc2nc(-c3ccccn3)nnc2-c2ccccc2)n1`: 306% (inactive). As to `OCC1CCN(Cc2ccc(O)c3ncccc23)CC1`, the activation was -91.5% (inactive). The same measure, in the same setting: then `c1ccc(-c2nnc(-c3ccccn3)nc2N2CCC(c3ccccc3)C2)cc1` (stereo not given), with 313% (inactive).

`CN(C)c1nc(-c2ccccn2)nnc1-c1ccccc1`: the activation was 80.9% (inactive). With `O=C(Nc1cn2ccccc2n1)c1cc(-c2ccccc2)on1`, the activation was 36% (inactive). Consider `Cn1c(NC(=O)c2cc(-c3ccccc3)on2)nc2ccccc21`, for which the activation was 4.17% (inactive). On to `CN1CCN(C(=O)c2cc(-c3ccccc3)on2)CC1`, for which the activation was 4.95% (inactive). The same measure, in the same setting: then `Cc1ccc(CNC(=O)c2cc(-c3ccccc3)on2)cc1`, with 13.2% (inactive); and `O=C(Nc1ncc(-c2ccccc2)o1)c1cc(-c2ccccc2)on1`, with 22.7% (inactive). Take `Cc1ccc(NC(=O)c2cc(-c3ccccc3)on2)cn1`: the activation is -1.64% (inactive).

The next assay concerns U2OS HRE-luciferase reporter, iron medium, luminescence. Described as above.
Details: not given
In short, it runs like this:
as §1
A word on the AC50: it is the midpoint of the concentration-response curve, whichever way the signal moves. Turning to `Cc1ccccc1CNc1nc(-c2ccccn2)nnc1-c1ccccc1`, the half-maximal activity concentration (AC50) is 25 µM.

With `O=C(NCCCCO)c1cc(-c2ccccc2)on1`, the AC50 is 2.72 µM.

Take `CCCCNC(=O)c1cc(-c2ccccc2)on1`: the AC50 was 7.93 µM. As for `CC(C)(C)CCNc1nc(-c2ccccn2)nnc1-c1ccccc1`, the AC50 was 17 µM and 16.2 µM. Take `c1ccc(CCNc2nc(-c3ccccn3)nnc2-c2ccccc2)cc1`: the AC50 was 20.9 µM. Same read-out and setting: then `Clc1cccc(CNc2nc(-c3ccccn3)nnc2-c2ccccc2)c1`, with 17.9 µM. On the same count and under the same terms, then `c1ccc(-c2ccc(CNc3nc(-c4ccccn4)nnc3-c3ccccc3)cc2)cc1`, with 9.24 µM.

Consider `Cc1ccc(CNc2nc(-c3ccccn3)nnc2-c2ccccc2)cc1C`, for which the concentration at half-maximal activity (AC50) was 13.6 µM. Consider `COc1cccc(CNc2nc(-c3ccccn3)nnc2-c2ccccc2)c1`, for which the AC50 was 22.8 µM.

For the compound `c1ccc(-c2nnc(-c3ccccn3)nc2NCCN2CCOCC2)cc1`, the AC50 is 31.7 µM. Take `c1ccc(-c2nnc(-c3ccccn3)nc2NCC2CCCCC2)cc1`: the half-maximal activity concentration (AC50) is 18.2 µM. On the same count and under the same terms, the same measure for `c1ccc(-c2nnc(-c3ccccn3)nc2N2CCC(N3CCOCC3)CC2)cc1`: 36 µM; for `Cc1cccc(CNc2nc(-c3ccccn3)nnc2-c2ccccc2)c1`: 17.3 µM; for `O=C(NCCN1CCOCC1)c1cc(-c2ccccc2)on1`: 12.4 µM. Still for that read-out and setting: then `COc1ccc(CNc2nc(-c3ccccn3)nnc2-c2ccccc2)cc1`, with 14.3 µM; and `C[C@@H](Nc1nc(-c2ccccn2)nnc1-c1ccccc1)c1ccccc1`, with 20.7 µM. Take `O=C(NCC1CC1)c1cc(-c2ccccc2)on1`: the AC50 is 7.37 µM. On to `CC(C)(C)CCNC(=O)c1cc(-c2ccccc2)on1`, for which the AC50 was 23.1 µM.

As to `C[C@H](Nc1nc(-c2ccccn2)nnc1-c1ccccc1)C1CCCCC1`, the AC50 was 18.9 µM. The same measure, in the same setting: the same measure for `O=C(NCCCN1CCOCC1)c1cc(-c2ccccc2)on1`: 12 µM; for `O=C(NCCCn1ccnc1)c1cc(-c2ccccc2)on1`: 6.23 µM; for `CC(Nc1nc(-c2ccccn2)nnc1-c1ccccc1)c1ccccc1` (stereo not given): 23.2 µM.

In the case of `O=C(NCCCO)c1cc(-c2ccccc2)on1`, the AC50 was 7.47 µM. As for `c1ccc(CNc2nc(-c3ccccn3)nnc2-c2ccccc2)cc1`, the AC50 is 17 µM. On the same count and under the same terms, then `c1ccc(-c2nnc(-c3ccccn3)nc2NCc2ccccn2)cc1`, with 27.7 µM.
